The nature of data set [1]: Cytotoxicity against mouse […] cells assessed as cell viability at 5 uM. In kind it is cell-based. As to conditions: HT22 cells, read-out: Activity.
A short description of data set [2]: AUC (0 to infinity) in Sprague-Dawley rat at 3 mg/kg, ip. It counts as ADME, organism-based. As to conditions: plasma. Details: dose 3 mg/kg, route intraperitoneal, time infinity.
The subject of data set [3] is HT-22. The data set is described as follows: Neuroprotective activity against in mouse HT22 cells assessed as inhibition of amyloid beta-induced toxicity at 10 uM incubated for 10 mins prior to amyloid beta-challenge measured after 24 hrs by MTT assay. In kind it is functional. An outline of the steps:
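HT-22 mouse hippocampal cells (DMEM, 10% FBS), 5000 per well, seeded a day before. Compound solution at 10 μM added 10 min before amyloid beta 1–42 solution at 10 μM, then 24 h at 37 °C. MTT 2 h, then acidified Triton/isopropanol for 1 h at RT, A570. Vehicle subtracted; % inhibition versus Aβ-treated vehicle; viability from wells without Aβ.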
A general note: Tetrazolium assays rely on reduction of a dye to a coloured formazan, in cell work by metabolically active cells.

Data set [4] in a line: Cmax in Sprague-Dawley rat at 3 mg/kg, ip. It counts as ADME, organism-based. Set-up: dose 3 mg/kg, route intraperitoneal. As to conditions: in vivo.
The nature of data set [5]: AUClast in ICR mouse at 10 mg/kg, po. It counts as ADME, organism-based. Details: time 0 - last, dose 10 mg/kg, route oral. As to conditions: plasma.
Data set [6] relates to HT-22. The data set is described as follows: Inhibition of mPTP in mouse HT22 cells assessed as reduction in amyloid beta-induced mitochondrial membrane damage at 10 uM incubated for 10 mins prior to amyloid beta-challenge measured every 1 hr for 3 hrs by JC-1 based fluorometric analysis. In kind it is cell-based. Details: scale not given: the % may be the effect or the level left. The method in brief: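 HT-22 cells, 30,000 per well, seeded a day earlier, loaded with 7.5 μM JC-1 (final) in phenol red-free Opti-MEM for 1 h 15 min at 37 °C, then PBS-washed. Compound solution at 10 μM for 10 min at 37 °C, then amyloid beta 1–42 solution at 10 μM. Red (ex/em 530/580) and green (485/530) fluorescence read hourly for 3 h. Green/red ratio change normalised to vehicle as 100%.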

Data set [7] in a line: Cytotoxicity against mouse […] cells assessed as cell viability at 10 uM after 24 hrs by MTT assay. As to conditions: read-out: Activity. In kind it is cell-based.
A short description of data set [8]: Terminal half life in Sprague-Dawley rat at 3 mg/kg, ip. As to conditions: in vivo, read-out: beta t1/2. Set-up: dose 3 mg/kg, route intraperitoneal. It counts as ADME, organism-based.
Data set [9] is described as follows: AUClast in Sprague-Dawley rat at 3 mg/kg, ip. In kind it is ADME, organism-based. Set-up: dose 3 mg/kg, route intraperitoneal, time 0 - last. As to conditions: plasma.
A further data set deals with Plasma. The data set is described as follows: Metabolic stability in rat plasma at 0.5 ug/ml after 2 hrs by LC/MS analysis. In kind it is ADME, cell-free. As to conditions: 2 h. The method in brief:
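Drug-free rat plasma spiked from acetonitrile stock to 0.5 μg/mL, held at 37 °C with shaking for 0, 15, 30, 60 and 120 min. Quenched with 2 volumes of acetonitrile containing carbamazepine internal standard, centrifuged, supernatant quantified by LC–MS/MS.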

A short description of data set [10]: Tmax in ICR mouse at 10 mg/kg, po. In kind it is ADME, organism-based. Set-up: dose 10 mg/kg, route oral. As to conditions: in vivo.
Data set [11] in a line: Ratio of drug uptake in brain to drug uptake in plasma in ICR mouse at 10 mg/kg, po. In kind it is ADME, organism-based. Details: dose 10 mg/kg, route oral. As to conditions: read-out: BPR.
Data set [12] can be described thus: Cmax in ICR mouse at 10 mg/kg, po. In kind it is ADME, organism-based. Details: dose 10 mg/kg, route oral. As to conditions: in vivo.
Data set [13] is described as follows: Metabolic stability in human liver microsomes at 1 uM after 30 mins by LC/MS analysis. In kind it is ADME, Microsome. As to conditions: read-out: Stability. The method in brief: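 Pooled human liver microsomes (0.5 mg/mL protein), compound at 1 μM, 1.2 mM NADPH, 100 mM phosphate pH 7.4, 37 °C with shaking for 30 min, in duplicate. Stopped with ice-cold acetonitrile containing internal standard, centrifuged, supernatant analysed by LC–MS/MS for % remaining.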
(Liver microsomes are vesicles of endoplasmic reticulum, rich in cytochrome P450 enzymes.)

Data set [14] deals with HT-22. The data set is described as follows: Inhibition of mPTP in mouse HT22 cells assessed as recovery in amyloid beta-suppressed ATP level at 5 uM incubated for 10 mins prior to amyloid beta-challenge measured for 7 hrs relative to control. In kind it is cell-based. Details: scale not given: the % may be the effect or the level left. An outline of the steps: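 HT-22 mouse hippocampal cells, grown in DMEM with 10% FBS at 37 °C and 5% CO2, were seeded the day before. Compound (10 µM solution) added 10 min before amyloid beta 1-42 (10 µM solution), then 7 h at 37 °C. Lysates normalised to equal protein by BCA, and ATP measured with a luciferase kit. % recovery is relative to the amyloid-treated vehicle. Viability is from ATP without amyloid beta.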

Data set [15] can be described thus: Tmax in Sprague-Dawley rat at 3 mg/kg, ip. Set-up: dose 3 mg/kg, route intraperitoneal. In kind it is ADME, organism-based. As to conditions: in vivo.

Structures are written as SMILES.

The results in this text go back to ChEMBL document CHEMBL2331084, “Synthesis and evaluation of oxime derivatives as modulators for amyloid beta-induced mitochondrial dysfunction” (Eur J Med Chem, 2013).

A word on the AUC(0-inf): it is the area under the concentration-time curve extrapolated to infinity. Usually inhibition stands for the change of the read-out against control, counted positive when it falls. What is called Cmax is the highest concentration seen after dosing. The term AUC(0-t) denotes the area under the concentration-time curve up to a stated or last time point. As usually defined, the Tmax is the time from dosing to the highest level.

On to `C(=N\OC1CN2CCC1CC2)/c1ccccc1OCc1ccccc1` (stereo unspecified), for which the viability at 5 µM in data set [1] worked out at 92%. The molecule further gave an AUC(0-inf) in [2] of 0.99 µg·h/mL. In addition, the inhibition at 10 µM in the data set with HT-22 [3] was found to be 0%. Further, the Cmax turned out to be 0.524 µg/mL in data set [4] and 0.33 µg/mL in [12]. Moreover, the AUC(0-t) in data set [5] is 0.525 µg·h/mL; in data set [9], 0.93 µg·h/mL. Further, the Activity turned out to be 59% with HT-22 [6] and 13% in the data set on HT-22 [14]. Moreover, the viability at 24 h, 10 µM in data set [7] stood at 84%. Besides, the half-life in data set [8] worked out at 366 min. Moreover, the Stability result in the data set on Plasma was “Stable”. Besides, the Tmax is 5 min in [10] and 25 min in data set [15]. Moreover, in [11], the Kp came out at 273. Moreover, the remaining at 0.5 h, 1 µM in [13] turned out to be 85%.
